Measured values published in ChEMBL document CHEMBL1770131, “Radiosynthesis and preliminary evaluation of 4-[18F]fluoro-N-[4-[6-(isopropylamino)pyrimidin-4-yl]-1,3-thiazol-2-yl]-N-methylbenzamide as a new positron emission tomography ligand for metabotropic glutamate receptor subtype 1” (Bioorg Med Chem Lett, 2011).

Experiments:
[1] = tested on: Rattus norvegicus; test: Biodistribution in Sprague-Dawley rat pons-medulla at 5 MBq, iv after 30 mins by autoradiography; format: ADME, organism-based; conditions: in vivo, 0.5 h
Method in brief: (§1)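 Male Sprague–Dawley rats given about 5 MBq radioligand in saline by tail vein, with or without co-injected JNJ16259685 at 1 mg/kg. Killed by cervical dislocation 30 min after injection. Brains frozen on dry ice, cut into 20 µm sagittal sections, and imaged by autoradiography as for the in vitro sections.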

[2] = tested on: Thalamus; test: Biodistribution in Sprague-Dawley rat thalamus at 5 MBq, iv after 30 mins by autoradiography in presence of 1 mg/kg of mGluR1 antagonist JNJ16259685; format: organism-based; set-up: dose 1 mg/kg, route intravenous; conditions: in vivo, 0.5 h; method in brief: as §1
[3] = Octanol-water distribution coefficient, Log D of the compound in at pH 7.4 by shaking method; format: physicochemical
Method in brief: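 Radioligand partitioned between n-octanol and PBS at pH 7.4 by shaking. Vortexed 3 min at room temperature, centrifuged 3500 rpm for 5 min. 1 mL of each phase weighed and counted. Organic layer re-partitioned until Log D values were consistent. Log D = Log[cpm/g octanol / cpm/g PBS]. Done in triplicate.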

[4] = tested on: Thalamus; test: Biodistribution in Sprague-Dawley rat thalamus at 5 MBq, iv after 30 mins by autoradiography; format: ADME, organism-based; conditions: in vivo, 0.5 h; method in brief: as §1
[5] = tested on: Hippocampus; test: Biodistribution in Sprague-Dawley rat hippocampus at 5 MBq, iv after 30 mins by autoradiography in presence of 1 mg/kg of mGluR1 antagonist JNJ16259685; format: organism-based; set-up: dose 1 mg/kg, route intravenous; conditions: in vivo, 0.5 h; method in brief: as §1
[6] = tested on: Cerebral cortex; test: Biodistribution in Sprague-Dawley rat cerebral cortex at 5 MBq, iv after 30 mins by autoradiography; format: ADME, organism-based; conditions: in vivo, 0.5 h; method in brief: as §1
[7] = tested on: Cerebellum; test: Biodistribution in Sprague-Dawley rat cerebellum at 5 MBq, iv after 30 mins by autoradiography in presence of 1 mg/kg of mGluR1 antagonist JNJ16259685; format: organism-based; set-up: dose 1 mg/kg, route intravenous; conditions: in vivo, 0.5 h; method in brief: as §1
[8] = tested on: Cerebellum; test: Biodistribution in Sprague-Dawley rat cerebellum at 5 MBq, iv after 30 mins by autoradiography; format: ADME, organism-based; conditions: in vivo, 0.5 h; method in brief: as §1
[9] = tested on: Striatum; test: Biodistribution in Sprague-Dawley rat striatum at 5 MBq, iv after 30 mins by autoradiography; format: ADME, organism-based; conditions: in vivo, 0.5 h; method in brief: as §1
[10] = tested on: Cerebral cortex; test: Biodistribution in Sprague-Dawley rat cerebral cortex at 5 MBq, iv after 30 mins by autoradiography in presence of 1 mg/kg of mGluR1 antagonist JNJ16259685; format: organism-based; set-up: dose 1 mg/kg, route intravenous; conditions: in vivo, 0.5 h; method in brief: as §1
[11] = tested on: Rattus norvegicus; test: Biodistribution in Sprague-Dawley rat pons-medulla at 5 MBq, iv after 30 mins by autoradiography in presence of 1 mg/kg of mGluR1 antagonist JNJ16259685; format: organism-based; set-up: dose 1 mg/kg, route intravenous; conditions: in vivo, 0.5 h; method in brief: as §1
[12] = tested on: Hippocampus; test: Biodistribution in Sprague-Dawley rat hippocampus at 5 MBq, iv after 30 mins by autoradiography; format: ADME, organism-based; conditions: in vivo, 0.5 h; method in brief: as §1
[13] = tested on: Striatum; test: Biodistribution in Sprague-Dawley rat striatum at 5 MBq, iv after 30 mins by autoradiography in presence of 1 mg/kg of mGluR1 antagonist JNJ16259685; format: organism-based; set-up: dose 1 mg/kg, route intravenous; conditions: in vivo, 0.5 h; method in brief: as §1

Question: With CC(C)Nc1cc(-c2csc(N(C)C(=O)c3ccc([18F])cc3)n2)ncn1 as the molecule, how does the Drug uptake [1] read?
Answer: 69.3 PSL/mm2

Question: And the Drug uptake [2]?
Answer: 63.1 PSL/mm2

Question: What about the logD [3] of the same molecule?
Answer: 1.46

Question: What about the Drug uptake [4] of the same molecule?
Answer: 672.6 PSL/mm2

Question: What about the Drug uptake [5] of the same molecule?
Answer: 58.3 PSL/mm2

Question: What about the Drug uptake [6] of the same molecule?
Answer: 342.2 PSL/mm2

Question: And the Drug uptake [7]?
Answer: 76.6 PSL/mm2

Question: And the Drug uptake [8]?
Answer: 635.9 PSL/mm2

Question: What about the Drug uptake [9] of the same molecule?
Answer: 478.5 PSL/mm2

Question: And the Drug uptake [10]?
Answer: 49.6 PSL/mm2

Question: What about the Drug uptake [11] of the same molecule?
Answer: 58.8 PSL/mm2

Question: What about the Drug uptake [12] of the same molecule?
Answer: 428.1 PSL/mm2

Question: And the Drug uptake [13]?
Answer: 54.1 PSL/mm2
